Bioassay records from PubChem BioAssay.
PDI turbidity = PDI (human) enzyme inhibition. P07237. PDI insulin aggregation turbidity, A650, 90 min. inhibition, % at 10 µM. 350,000 tested, 0.052% active. AID 588391;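 active means mean inhibition across replicates of 30% or more, whatever share of single replicates reach that level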
FN deposition inh = fibronectin deposition inhibition; inhibition, % at 12.6 µM; AH1F fibroblasts, Alexa488-fibronectin deposition fluorescence, overnight; 350,000 tested, 0.086% active;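 active means mean inhibition across replicates of 30% or more, regardless of how many single replicates reach that level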;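 further: positive control wells lacked labelled fibronectin entirely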
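Material – AH1F fibroblast monolayer, labelled fibronectin deposition · Reagent – labelled fibronectin 24 nM · Timing – 1 h adhesion, overnight exposure · Measured by – fluorescence at 485 nm excitation, 525 nm emission · Read-out – inhibition of fibronectin deposition signal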
rRNA inh HTS = selective bacterial rRNA inhibition in E. coli. 350,000 tested, 1.6% active. AID 720706. E. coli WT GFP vs humanized-ribosome RFP mutants, fluorescence, 24 h; hits give low values; DMSO median 0, no signal -100. GFP signal change (wild-type ribosome), % (no concentration beside the values);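 active means significant combined selectivity score with lowered wild-type GFP, culture density cut under 30%, mutant RFP and density less affected; inactive means any of these conditions unmet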
ERp5 block = blocks human ERp5 reductase activity on insulin | 350,000 tested, 0.05% active | Q15084 | inhibition, % at 9.99 µM | AID 651711 | ERp5 insulin aggregation, absorbance 650 nm, 90 min;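 active means mean replicate inhibition above about 25%, with every replicate also reaching it, limit read from the data, passing the limit was not always enough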
Target sequence (Q15084 whole entry, looked up): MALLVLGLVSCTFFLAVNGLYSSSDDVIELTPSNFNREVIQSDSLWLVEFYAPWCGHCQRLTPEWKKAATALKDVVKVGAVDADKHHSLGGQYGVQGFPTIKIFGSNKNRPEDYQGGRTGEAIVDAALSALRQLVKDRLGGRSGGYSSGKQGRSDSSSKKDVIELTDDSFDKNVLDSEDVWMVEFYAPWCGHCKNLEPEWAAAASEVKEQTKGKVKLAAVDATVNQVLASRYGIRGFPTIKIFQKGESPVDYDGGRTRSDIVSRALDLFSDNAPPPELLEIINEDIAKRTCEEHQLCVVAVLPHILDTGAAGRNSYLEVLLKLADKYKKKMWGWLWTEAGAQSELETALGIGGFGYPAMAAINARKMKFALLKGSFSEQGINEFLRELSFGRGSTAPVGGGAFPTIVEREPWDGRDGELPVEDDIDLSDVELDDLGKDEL
Env fusion inh = HIV envelope-mediated fusion inhibition | HeLa-JRFL Env/CEM21 cell fusion, luciferase | inhibition, % at 12.3 µM | 360,000 tested, 1.1% active | AID 651610;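 active means mean replicate inhibition score of at least 50 and every replicate individually at or above 50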;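 further: 0% = plate neutral controls and 100% = maraviroc near 300 nM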
PvdQ acylase = P. aeruginosa PvdQ acylase inhibition | purified PvdQ acylase, fluorescence plate reader | inhibition, % at 10 µM | 340,000 tested, 0.063% active; in the data active means inhibition above about 30%, passing the limit was not always enough;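 further: 0% = vehicle neutral wells and 100% = reference inhibitor wells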
* marks the source's active call; other numbers are inactive results; nt = no result shown; [ ] = another dose, or the depositor's remark. Rows were chosen to be rich in hits. Some 2.2% of all compounds tested hit in one or more screens of this group.

SMILES	PDI turbidity	FN deposition inh	rRNA inh HTS	ERp5 block	Env fusion inh	PvdQ acylase
COc1ccc(Nc2nnc(-c3ccc(C(N)=O)cc3)c3ccccc23)cc1	0	0	-38*	-4	2	-5
C/C(=N\N=C(/N)SC1CC(=O)N(c2ccc(Cl)c(Cl)c2)C1=O)c1cccs1 (stereo unspecified)	13	nt	-39*	-6	nt	-9
CCCCNC(=O)C[C@H]1C[C@@]2(C(=O)OC)C(=C[C@H](C(C)(C)C)O[C@@H]2C)N(CCC2=CCCCC2)C1=O	nt	-6	3	-3	72*	nt
CCc1nnc(NC(=O)Nc2ccc(Cl)cc2)s1	6	0	3	5	-4	-6
O=C(NC1CCS(=O)(=O)C1)c1cccc(S(=O)(=O)N2CCCCC2)c1 (stereo unspecified)	-4	nt	nt	nt	-69	-5
C[C@@H]1CN([C@@H](C)CO)C(=O)c2cc(-c3cncnc3)cnc2O[C@H]1CN(C)C(=O)Nc1ccc2c(c1)OCO2	nt	nt	5	-1	8[16.7 µM]	nt
CCOC(=O)c1c(CSC(=N)N)n(-c2ccccc2)c2cc(Br)c(OC(C)=O)cc12	4	3	-43*	1	17	-14
CCc1sc(N2[C@H](C#N)[C@H](c3ccccc3-c3ccccc3)[C@H]2CO)nc1C	nt	-8	5	0	nt	nt
COc1cccc(/C=N/NC(=O)c2[nH]nc3c2CCc2ccccc2-3)c1	16	10	-37*	-7	-235	nt
O=C(CCS(=O)(=O)c1ccccc1)N(CCCN1CCOCC1)c1nc2ccccc2s1	38*	nt	9	-8	-60	-13
Cc1ncc(CN2CCN(Cc3ccc(F)cc3)C(CCO)C2)s1 (stereo unspecified)	-1	-3	17	1	3	39*
COc1ccc(S(=O)(=O)N2C[C@@H](O)COC[C@@H]3O[C@@H](CC(=O)NCc4ccc(Cl)c(Cl)c4)CC[C@H]32)cc1	nt	8	-19	0	3[16.7 µM]	nt
C[C@@H]1CN([C@H](C)CO)C(=O)c2cc(C#CCN(C)C)cnc2O[C@H]1CN(C)Cc1cccc(F)c1	nt	9	5	57*	6[16.7 µM]	nt
O=C(Nc1cc(Cl)cc(Cl)c1)N[C@H]1CC[C@@H](CCNS(=O)(=O)c2cccc(F)c2)O[C@@H]1CO	nt	-1	-58	-6	13[16.7 µM]	nt
C[C@@H]1CN([C@H](C)CO)C(=O)c2ccccc2-c2ccccc2CO[C@@H]1CN(C)Cc1ccc(-c2ccccc2)cc1	nt	-4	2	-5	nt	nt
COc1ccccc1OCC(=O)Nc1cc(C)ccc1NC(=O)c1ccco1	18	-6	-7	-7	4	-2
CCc1nnc(NC(=O)CSc2nnc(COc3cccc(C)c3)o2)s1	0	-2	nt	nt	-27	-19
C/C=C/c1cnc2c(c1)C(=O)N([C@@H](C)CO)C[C@H](C)[C@H](CN(C)C(=O)C1CCC1)O2	nt	2	4	nt	-19[16.7 µM]	nt
O=C(Nc1ccccc1)N1C[C@@H]2[C@H](c3ccccc31)[C@@H](CO)N2C(=O)Cc1ccccn1	nt	nt	-37*	-1	nt	nt
O=[N+]([O-])c1cccnc1Sc1n[nH]c(-c2ccc(Cl)cc2)n1	-2	-2	4	2	-17	-2
COc1ccc(-c2csc3nc(-c4ccccc4OC)oc(=O)c23)cc1	2	nt	-20*	5	21	7
N#CN=CN1CC=C(c2ccc(Cl)cc2)CC1	-3	-1	8	-5	63*	nt
O=C(NCCCCc1ccccc1)c1ccccc1Br	-5	-4	-36*	-1	4	nt
O=C(CN1C(=O)COc2ccccc21)NCCN1CCOCC1	8	4	6	-1	-7	-13
Cc1cc(OCCOCCNCc2ccccc2)ccc1C(C)C	-2	3	-33	-1	93*	-4
SMILES	PDI turbidity	FN deposition inh	rRNA inh HTS	ERp5 block	Env fusion inh	PvdQ acylase
CSc1nsc(SCc2ccc(Cl)cc2)n1	-2	nt	-43*	-7	nt	21
Cc1c(C(=O)Nc2ccc3c(c2)OCCO3)sc2nc(-c3ccccc3)cn12	-1	-7	-20	0	57*	-12
C[C@H]1CN([C@@H](C)CO)S(=O)(=O)c2ccc(-c3ccncc3)cc2O[C@H]1CN(C)C(=O)CC1CC1	nt	nt	-3	1	-10[16.7 µM]	nt
Cc1ccc(S(=O)(=O)Oc2ccccc2/C=N/Nc2ccc(C(=O)O)cc2)cc1	2	-4	-33*	-6	-6	10
C[C@H]1CN([C@@H](C)CO)C(=O)c2cccc(N(C)C)c2O[C@@H]1CN(C)Cc1ccc2c(c1)OCO2	nt	0	0	-3	6[16.7 µM]	nt
COc1ccc(C=NNc2ccc([N+](=O)[O-])cc2S(=O)(=O)Nc2ccccc2C(=O)O)cc1OC	7	0	-23*	-4	-9	5
Cc1ccc(S(=O)(=O)Nc2ccc3c(c2)C(=O)N([C@@H](C)CO)C[C@H](C)[C@@H](CN(C)C(=O)Nc2ccc(C(F)(F)F)cc2)OCCCC[C@H](C)O3)cc1	nt	-6	5	1	69*[16.7 µM]	nt
COc1ccccc1-c1cn(CC[C@@H]2CC[C@H](NS(=O)(=O)c3ccccc3C)[C@H](CO)O2)nn1	nt	9	-6	3	19[16.7 µM]	nt
C[C@H]1CN([C@@H](C)CO)S(=O)(=O)c2ccc(C#Cc3ccccc3)cc2O[C@H]1CN(C)C(=O)C1CC1	nt	-20	0	1	17[16.7 µM]	nt
COc1cccc(NC(=O)C(C)OC(=O)c2n[nH]c3ccccc23)c1 (stereo unspecified)	-7	3	-27*	-1	-8	-22
COCCn1c(SCC(=O)Nc2ccc(Cl)c(S(=O)(=O)N(C)C)c2)nc2ccccc21	3	11	nt	nt	60*	-2
O=C(NC1CCCC1)N[C@@H]1CC[C@@H](CC(=O)N2CCOCC2)O[C@H]1CO	nt	nt	4	-2	-3[16.7 µM]	nt
CO[C@@H]1CN(C)C(=O)c2ccc(NC(=O)c3cccc(F)c3)cc2OC[C@@H](C)N(C(C)=O)C[C@H]1C	nt	nt	-3	nt	nt	nt
O=C(NCc1cccnc1)Nc1ccc(Cl)cc1Cl	-2	10	-2	5	57*	2
COc1ccc2c3c([nH]c2c1)[C@@H](CO)NCC31CN(S(=O)(=O)c2ccccc2)C1	nt	nt	-3	nt	nt	nt
COc1ccccc1CN(C)c1ccc(S(=O)(=O)N2CCN(C)CC2)cn1	24	12	-3	31*	nt	-8
O=C1N=C(N2CCN(c3ccccc3)CC2)S/C1=C/c1ccco1	0	6	-38*	nt	-16	8
C[C@@H]1CN([C@H](C)CO)C(=O)Cc2cc(NS(C)(=O)=O)ccc2O[C@@H]1CN(C)CC1CCCCC1	nt	3	1	3	6[16.7 µM]	nt
OC(CSc1nc(-c2ccccc2)c(-c2ccccc2)o1)CC(O)c1ccccc1 (stereo unspecified)	nt	nt	nt	-1	15[16.7 µM]	nt
CCN(CCO)c1ccc(Nc2cc(-c3ccc(-c4ccccc4)cc3)ncn2)cc1	-1	-1	nt	0	-1	nt
C=CCN=C1NC(c2ccc(F)cc2)C(C(=O)OC)=C(C)N1C (stereo unspecified)	nt	5	22	5	-6	nt
Cc1noc(C)c1NC(=O)Nc1cccc2c1O[C@@H](CN(C)S(=O)(=O)c1ccccc1)[C@H](C)CN([C@H](C)CO)C2=O	nt	nt	2	nt	-21[16.7 µM]	nt
CO[C@H]1CN(C)C(=O)c2ccc(NC(=O)c3ccc(F)cc3)cc2OC[C@@H](C)N(C)C[C@H]1C	nt	-5	-1	nt	-1[16.7 µM]	nt
COc1ccc(S(=O)(=O)N2CCCCCC2)cc1NC(=O)c1c2c(nc3ccccc13)CCN(Cc1ccccc1)C2	-1	-1	nt	nt	65*	-13
